{"data": "Experimental data gathered from unrelated publications", "target": "Serine/threonine-protein kinase TNNI3K (TNNI3K, Homo sapiens, UniProt Q59H18)", "Sequence (Q59H18 1-835, as in one of the studies)": "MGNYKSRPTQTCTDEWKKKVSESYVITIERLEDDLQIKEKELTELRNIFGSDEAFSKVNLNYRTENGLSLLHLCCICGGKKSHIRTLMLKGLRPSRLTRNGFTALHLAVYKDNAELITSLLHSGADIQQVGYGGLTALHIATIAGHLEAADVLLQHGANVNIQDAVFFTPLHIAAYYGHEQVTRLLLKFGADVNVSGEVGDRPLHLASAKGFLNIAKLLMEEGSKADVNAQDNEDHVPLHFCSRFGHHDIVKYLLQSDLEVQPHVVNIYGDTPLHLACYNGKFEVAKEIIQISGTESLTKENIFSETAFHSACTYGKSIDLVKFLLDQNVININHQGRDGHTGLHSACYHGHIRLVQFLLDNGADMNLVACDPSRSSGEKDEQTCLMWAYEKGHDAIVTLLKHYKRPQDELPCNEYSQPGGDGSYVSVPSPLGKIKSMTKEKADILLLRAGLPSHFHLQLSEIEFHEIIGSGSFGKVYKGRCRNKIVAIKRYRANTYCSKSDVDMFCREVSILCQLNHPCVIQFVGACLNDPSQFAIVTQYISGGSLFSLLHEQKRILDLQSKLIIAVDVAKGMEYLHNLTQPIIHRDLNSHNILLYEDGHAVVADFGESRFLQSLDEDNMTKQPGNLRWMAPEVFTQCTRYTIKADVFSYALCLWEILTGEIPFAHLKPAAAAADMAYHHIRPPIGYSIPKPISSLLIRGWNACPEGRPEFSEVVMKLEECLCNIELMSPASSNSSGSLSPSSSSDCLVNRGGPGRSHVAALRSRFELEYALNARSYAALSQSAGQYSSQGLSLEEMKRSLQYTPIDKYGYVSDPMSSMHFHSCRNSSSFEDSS", "note": "Compare with care: the assays were run in different laboratories."}
{"Structure (SMILES)": "O=C(NCCCN1CCOCC1)c1ccc(Nc2nccc(-c3cc4ccccc4s3)n2)cc1", "assay": "binding, competition with immobilised ligand", "conditions": "1 µM", "remaining binding [%]": 70}
{"Structure (SMILES)": "Cn1nc(C(F)(F)F)cc1-c1cnc(N2CCc3cc(S(=O)(=O)Nc4c(F)cc(Cl)cc4F)cc(N4CCCC4=O)c32)nc1", "assay": "cell-free assay, competition with immobilised ligand", "conditions": "1 µM", "remaining binding [%]": 65}
{"Structure (SMILES)": "C[C@@H]1CCN(c2nccc(-c3cnn4ncccc34)n2)C1", "assay": "binding", "conditions": "1 µM", "remaining binding [%]": 100}
{"Structure (SMILES)": "O=C(c1ccc(Nc2ncc(Cl)c(-c3cc4ccccc4s3)n2)cc1)N1CCC(N2CCCC2)CC1", "assay": "binding, competition with immobilised ligand", "conditions": "1 µM", "remaining binding [%]": 50}
{"Structure (SMILES)": "CCOC(=O)c1cc2cc(-c3cc(C(=O)NCc4ccc(C(=O)O)cc4)nn3C)ccc2[nH]1", "assay": "cell-free assay, competition with immobilised ligand", "conditions": "0.1 µM", "remaining binding [%]": 100}
{"Structure (SMILES)": "O=C(c1ccc(Nc2nccc(-c3cc4ccccc4s3)n2)cc1)N1CCC(N2CCCC2)CC1", "assay": "binding, competition with immobilised ligand", "conditions": "1 µM", "remaining binding [%]": 71}
{"Structure (SMILES)": "O=C(NCC1CCOCC1)c1n[nH]cc1NC(=O)c1c(F)cccc1F", "assay": "binding, competition with immobilised ligand", "conditions": "1 µM", "remaining binding [%]": 100}
{"Structure (SMILES)": "Nc1ncc2c(n1)-c1c([nH]c3ccc(C#CC4CC4)cc13)CCCC2", "assay": "binding, competition with immobilised ligand", "conditions": "1 µM", "remaining binding [%]": 94}
{"Structure (SMILES)": "COc1ccc2cc(OCC3(C(=O)O)CN(C(=O)c4ccc(F)cc4)C3)ccc2c1", "assay": "cell-free assay, competition with immobilised ligand", "conditions": "1 µM", "remaining binding [%]": 100}
{"Structure (SMILES)": "COc1cnc(Nc2cccc(S(N)(=O)=O)c2)nc1N1CCN(c2ccccc2)C(=O)C1", "assay": "binding, competition with immobilised ligand", "conditions": "1 µM", "remaining binding [%]": 86}
{"Structure (SMILES)": "O=C(NCCCC1CCCCC1)c1ccc(CNC(=O)c2cnn(-c3ccccc3)c2C(F)(F)F)cc1", "assay": "cell-free assay, competition with immobilised ligand", "conditions": "0.1 µM", "remaining binding [%]": 79}
{"Structure (SMILES)": "F[C@@H]1CCN(c2nccc(-c3cnn4ncccc34)n2)C1", "assay": "binding", "conditions": "1 µM", "remaining binding [%]": 100}
{"Structure (SMILES)": "CS(=O)(=O)c1cc(C2(NC(=O)c3cncc4c3cnn4-c3ccc(F)cc3)CC2)ccn1", "assay": "cell-free assay, competition with immobilised ligand", "conditions": "1 µM", "remaining binding [%]": 64}
{"Structure (SMILES)": "CN(c1nccc(-c2cnn3ncccc23)n1)C1CC1", "assay": "binding", "conditions": "1 µM", "remaining binding [%]": 84}
{"Structure (SMILES)": "FC(F)(F)Oc1cccc(-c2cnc3ccc(-c4ccncc4)nn23)c1", "assay": "binding, competition with immobilised ligand", "conditions": "5 µM", "remaining binding [%]": 91}
{"Structure (SMILES)": "Cc1cnn2ncc(-c3ccnc(N(C)C)n3)c2c1", "assay": "binding", "conditions": "1 µM", "remaining binding [%]": 100}
{"Structure (SMILES)": "Cc1nc(N2CC[C@@H](O)C2)ncc1-c1cc(C(F)(F)F)cc2[nH]ncc12", "assay": "cell-free assay, competition with immobilised ligand", "conditions": "1 µM", "remaining binding [%]": 87}
{"Structure (SMILES)": "C[C@@H](c1ccc(-n2cnc3c(N)ncnc32)cc1)N1CCc2nn(C)c(Cc3ccccc3)c2C1=O", "assay": "binding, competition with immobilised ligand", "conditions": "0.1 µM", "remaining binding [%]": 88}
{"Structure (SMILES)": "CN(CCCC(F)(F)F)c1nccc(-c2cnn3ncccc23)n1", "assay": "binding", "conditions": "1 µM", "remaining binding [%]": 100}
{"Structure (SMILES)": "Cc1c[nH]c2nccc(Oc3c(F)cc(Nc4cc(Cl)nc(N)n4)cc3F)c12", "assay": "cell-free assay, competition with immobilised ligand", "conditions": "0.1 µM", "remaining binding [%]": 98}
{"Structure (SMILES)": "N[C@@H]1CCN(c2nccc(-c3cnn4ncccc34)n2)C1", "assay": "binding", "conditions": "1 µM", "remaining binding [%]": 94}
{"Structure (SMILES)": "COc1cnc(Nc2cccc(S(N)(=O)=O)c2)nc1N1CCN(c2ccccc2)CC1", "assay": "binding, competition with immobilised ligand", "conditions": "1 µM", "remaining binding [%]": 96}
